According to ChEMBL document CHEMBL3112486, “Novel class of benzoic acid ester derivatives as potent PDE4 inhibitors for inhaled administration in the treatment of respiratory diseases” (J Med Chem, 2014):
Active and inactive are the calls of the source. No cut-off for these calls is given here.

How the values were obtained:
[1] = Metabolic stability in lung parenchyma of COPD patients under hydrolytic/proteolytic condition; assay type: ADME, tissue-based; conditions: human
[2] = Inhibition of bovine brain PDE1; design: species or system Bos taurus
In short: (§1)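 Radiometric two-step assay (modified Thompson–Appleman). PDE1 from bovine brain; PDE2, PDE3, PDE5 from human platelets; PDE6 from bovine retina. Compound tested in duplicate at five concentrations, starting at 30 μM with 1:10 serial dilution, 1% final DMSO.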

Cavia porcellus [3] = assay: Inhibition of ovalbumin-induced lung eosinophilia in Dunkin-Hartley guinea pig at 3 umol/kg administered intratracheally 2 hrs before ovalbumin challenge; assay type: functional; conditions: inhaled or nasal
In short: (§2)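 Sensitized guinea pigs challenged on day 20 after first sensitization with a 1 h aerosol of OVA (10 μg/mL in saline); sham group received saline aerosol. Compound given intratracheally as a dry powder formulation 2 h or 24 h before challenge. Read-out was airway/lung eosinophil influx.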

[4] = Half life in rat lung slices at 1 uM after 2 hrs by LC-MS/MS analysis; assay type: ADME, tissue-based
In short: (§3)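 Fresh lung slices preincubated 1 h at 37 °C under 95% O2/5% CO2 in DMEM/F12 with 10% FCS, then incubated with compound at 1 μM in MEM-Earle without phenol red for up to 2 h. Three replicates for human slices, four for rat. Compound measured by LC−MS/MS at 0, 20, 40, 60, 90, 120 min; testosterone (n = 2) checked slice viability.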

[5] = Half life in human lung slices at 1 uM after 2 hrs by LC-MS/MS analysis; assay type: ADME, tissue-based; in short: as §3
[6] = Half life in human lung S9 fraction; assay type: ADME, tissue-based
In short: (§4)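 Lung S9 fraction (0.5 mg protein/mL) incubated in duplicate with compound at 1 μM in Dulbecco's buffer pH 7.4, 37 °C, with 1 mM NADPH. Samples taken at 0, 15, 30, 60 min and quenched in ice-cold acetonitrile; unchanged compound measured by LC−MS/MS. Controls were no-NADPH and buffer-only incubations; 7-ethoxyresorufin 1 μM served as phase I positive control.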

U-937 [7] = assay: Selectivity ratio of IC50 for bovine brain PDE1 to IC50 for PDE4 isolated from human U937 cells; assay type: cell-based
In short: (§5)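 PDE1 from bovine brain, PDE6 from bovine retina, PDE2/3/5 from human platelets. Each was tested in a radiometric two-step assay at five concentrations, in duplicate, starting at 30 μM with 1:10 serial dilution and 1% DMSO. […] Ratio = PDEx IC50 / PDE4 IC50.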

[8] = target: 3',5'-cyclic-AMP phosphodiesterase 4D (Homo sapiens) (UniProt Q08499); conditions: Sf9
3',5'-cyclic-AMP phosphodiesterase 4D (Homo sapiens), sequence (Q08499 whole entry): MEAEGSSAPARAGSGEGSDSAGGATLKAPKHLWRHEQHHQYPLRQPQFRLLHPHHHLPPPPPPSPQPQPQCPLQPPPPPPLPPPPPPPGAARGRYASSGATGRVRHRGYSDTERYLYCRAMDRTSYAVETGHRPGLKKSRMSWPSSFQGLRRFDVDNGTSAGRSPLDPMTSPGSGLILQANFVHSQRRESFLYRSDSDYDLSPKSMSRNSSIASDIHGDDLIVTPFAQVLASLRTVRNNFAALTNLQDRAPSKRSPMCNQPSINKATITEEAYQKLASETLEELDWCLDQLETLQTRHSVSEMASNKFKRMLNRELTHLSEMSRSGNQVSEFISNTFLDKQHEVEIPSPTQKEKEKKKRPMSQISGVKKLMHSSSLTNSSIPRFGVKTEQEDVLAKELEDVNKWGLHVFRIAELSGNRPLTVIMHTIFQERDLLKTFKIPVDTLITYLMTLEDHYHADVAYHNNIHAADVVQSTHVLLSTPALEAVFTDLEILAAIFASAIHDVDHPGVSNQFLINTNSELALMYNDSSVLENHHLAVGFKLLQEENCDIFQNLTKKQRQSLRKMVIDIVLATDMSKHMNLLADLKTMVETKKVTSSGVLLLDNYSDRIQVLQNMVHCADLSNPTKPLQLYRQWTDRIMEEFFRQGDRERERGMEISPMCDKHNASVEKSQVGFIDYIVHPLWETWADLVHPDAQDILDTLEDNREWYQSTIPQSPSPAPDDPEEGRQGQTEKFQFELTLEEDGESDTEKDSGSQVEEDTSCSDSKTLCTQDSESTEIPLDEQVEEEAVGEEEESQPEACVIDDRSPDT

[9] = Plasma protein binding in rat at 5 uM after 5 hrs by LC-MS/MS analysis; assay type: ADME, cell-free; conditions: read-out: PPB (converted)
In short: (§6)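 Equilibrium dialysis: plasma spiked at 5 μM (from 500 μM stock) dialysed against phosphate buffer pH 7.4 for 5 h at 37 °C with slow rotation. Samples extracted with ACN/MeOH containing verapamil internal standard, centrifuged, and analysed by LC−MS/MS.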

[10] = Half life in rat lung S9 fraction; assay type: ADME, tissue-based; in short: as §4
[11] = Inhibition of bovine retina PDE6; design: species or system Bos taurus; in short: as §1
U-937 [12] = assay: Selectivity ratio of IC50 for human platelet PDE3 to IC50 for PDE4 isolated from human U937 cells; assay type: cell-based; in short: as §5
U-937 [13] = assay: Selectivity ratio of IC50 for human platelet PDE2 to IC50 for PDE4 isolated from human U937 cells; assay type: cell-based; in short: as §5
Cavia porcellus [14] = assay: Inhibition of ovalbumin-induced lung eosinophilia in Dunkin-Hartley guinea pig at 0.1 umol/kg administered intratracheally 2 hrs before ovalbumin challenge; assay type: functional; conditions: inhaled or nasal; in short: as §2
[15] = target: 3',5'-cyclic-AMP phosphodiesterase 4B (Homo sapiens) (UniProt Q07343); conditions: Sf9
3',5'-cyclic-AMP phosphodiesterase 4B (Homo sapiens), sequence (Q07343 whole entry): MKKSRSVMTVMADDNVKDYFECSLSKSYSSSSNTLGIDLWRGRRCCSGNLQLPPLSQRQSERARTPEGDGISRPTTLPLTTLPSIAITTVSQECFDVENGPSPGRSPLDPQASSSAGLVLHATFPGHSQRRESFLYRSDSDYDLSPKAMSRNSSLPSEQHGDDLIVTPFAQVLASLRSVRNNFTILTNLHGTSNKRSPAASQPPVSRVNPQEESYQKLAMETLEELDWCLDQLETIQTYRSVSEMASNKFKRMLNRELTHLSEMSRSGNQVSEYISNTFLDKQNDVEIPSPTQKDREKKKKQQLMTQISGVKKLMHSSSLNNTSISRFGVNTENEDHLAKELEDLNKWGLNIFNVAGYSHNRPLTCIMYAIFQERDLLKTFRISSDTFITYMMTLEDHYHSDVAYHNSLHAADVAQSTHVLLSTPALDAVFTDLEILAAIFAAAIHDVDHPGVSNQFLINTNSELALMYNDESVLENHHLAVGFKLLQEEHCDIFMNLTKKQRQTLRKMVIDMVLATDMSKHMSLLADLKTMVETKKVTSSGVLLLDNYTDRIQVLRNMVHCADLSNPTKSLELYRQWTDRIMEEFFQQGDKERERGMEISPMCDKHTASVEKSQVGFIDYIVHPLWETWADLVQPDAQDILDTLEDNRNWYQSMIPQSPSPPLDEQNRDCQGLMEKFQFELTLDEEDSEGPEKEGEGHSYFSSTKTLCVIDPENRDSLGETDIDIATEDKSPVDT

[16] = n-Octanol-buffer partition coefficient, log D of the compound at pH 7.4 by shake-flask method
Phosphodiesterase 4 [17] = target: T1, Phosphodiesterase 4 (Homo sapiens, UniProt P27815+Q08499+Q07343+Q08493); assay: Inhibition of PDE4 activity in human PBMC assessed as inhibition of LPS-induced TNFalpha release after 18 hrs by ELISA
In short: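 Human PBMCs plated at 10^5 cells/well in RPMI 1640 without phenol red plus 10% FBS, at 37 °C, 5% CO2. Compound added at 10^-15 to 10^-6 M (final DMSO 0.2%), with E. coli LPS at 3 ng/mL final, for 18 h. TNFα in supernatant measured by paired-antibody ELISA. IC50 from four-parameter logistic nonlinear regression, reported with 95% confidence intervals.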

U-937 [18] = assay: Selectivity ratio of IC50 for bovine retina PDE6 to IC50 for PDE4 isolated from human U937 cells; assay type: cell-based; in short: as §5
Cavia porcellus [19] = assay: Inhibition of ovalbumin-induced lung eosinophilia in Dunkin-Hartley guinea pig administered intratracheally 2 hrs before ovalbumin challenge; assay type: functional; in short: as §2
Cavia porcellus [20] = assay: Inhibition of ovalbumin-induced lung eosinophilia in Dunkin-Hartley guinea pig at 0.01 to 3 umol/kg administered intratracheally 24 hrs before ovalbumin challenge; assay type: functional, organism-based; in short: as §2
[21] = Metabolic stability in human plasma assessed as compound remaining at 5 uM after 1 hr by LC-MS/MS analysis; assay type: ADME, cell-free; conditions: read-out: Stability
In short: (§7)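 Compound from 5 mM DMSO stock added to plasma at 5 μM final and incubated at 37 °C up to 120 min. Aliquots taken at 0, 15, 30, 60, 90, 120 min and quenched with 2 volumes of chilled acetonitrile, then centrifuged.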

Cavia porcellus [22] = assay: Inhibition of ovalbumin-induced lung eosinophilia in Dunkin-Hartley guinea pig at 0.01 umol/kg administered intratracheally 2 hrs before ovalbumin challenge; assay type: functional; conditions: inhaled or nasal; in short: as §2
U-937 [23] = assay: Selectivity ratio of IC50 for human platelet PDE5 to IC50 for PDE4 isolated from human U937 cells; assay type: cell-based; in short: as §5
Phosphodiesterase 3 [24] = target: T2, Phosphodiesterase 3 (Homo sapiens, UniProt Q14432+Q13370); assay: Inhibition of human platelet PDE3; in short: as §1
[25] = Metabolic stability in rat plasma assessed as compound remaining at 5 uM after 1 hr by LC-MS/MS analysis; assay type: ADME, cell-free; conditions: read-out: Stability; in short: as §7
[26] = Permeability across apical to basolateral side in human Calu3 cells at 1.5 to 7 uM up to 120 mins by LC-MS/MS analysis; assay type: ADME, cell-based; conditions: calu-3, 2 h
In short: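 Calu-3 cells grown on Transwell filters in MEM at 37 °C, 5% CO2, for 3 days plus a further 11–27 days until confluent. Compound added apically at 1.5, 3.5 and 7 μM. Receiver compartment sampled at 0, 30, 60, 90, 120 min; quantified by LC−MS/MS.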

[27] = Plasma protein binding in human at 5 uM after 5 hrs by LC-MS/MS analysis; assay type: ADME, cell-free; conditions: read-out: PPB (converted); in short: as §6
Phosphodiesterase 4 [28] = target: T1, Phosphodiesterase 4; assay: Inhibition of PDE4 isolated from human U937 cells assessed as […] by LANCE assay; assay type: cell-free; conditions: u-937
[29] = Metabolic stability in rat lung S9 fraction assessed as compound remaining at 1 uM after 1 hr by LC-MS/MS analysis; assay type: ADME; conditions: read-out: Stability; in short: as §4
[30] = Apparent permeability across human Caco2 cells at 10 uM after 2 hrs by LC-MS/MS analysis; assay type: ADME, cell-based; conditions: Caco-2
In short: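 Caco-2 cells cultured 24 h, then switched to enterocyte differentiation medium for 3 days to form monolayers. Test compound 10 μM in DMEM (1% DMSO) added apically; apical pH 6.5, basolateral pH 7.4. After 2 h at 37 °C, apical, basolateral and starting solutions quantified by LC−MS/MS. Papp (nm/s) = flux/initial donor concentration; caffeine and cimetidine run as references.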

Cavia porcellus [31] = assay: Inhibition of ovalbumin-induced lung eosinophilia in Dunkin-Hartley guinea pig at 1 umol/kg administered intratracheally 2 hrs before ovalbumin challenge; assay type: functional; conditions: inhaled or nasal; in short: as §2
[32] = target: T3, cGMP-dependent 3',5'-cyclic phosphodiesterase (Homo sapiens, UniProt O00408); assay: Inhibition of human platelet PDE2; in short: as §1
T3 sequence (O00408 whole entry): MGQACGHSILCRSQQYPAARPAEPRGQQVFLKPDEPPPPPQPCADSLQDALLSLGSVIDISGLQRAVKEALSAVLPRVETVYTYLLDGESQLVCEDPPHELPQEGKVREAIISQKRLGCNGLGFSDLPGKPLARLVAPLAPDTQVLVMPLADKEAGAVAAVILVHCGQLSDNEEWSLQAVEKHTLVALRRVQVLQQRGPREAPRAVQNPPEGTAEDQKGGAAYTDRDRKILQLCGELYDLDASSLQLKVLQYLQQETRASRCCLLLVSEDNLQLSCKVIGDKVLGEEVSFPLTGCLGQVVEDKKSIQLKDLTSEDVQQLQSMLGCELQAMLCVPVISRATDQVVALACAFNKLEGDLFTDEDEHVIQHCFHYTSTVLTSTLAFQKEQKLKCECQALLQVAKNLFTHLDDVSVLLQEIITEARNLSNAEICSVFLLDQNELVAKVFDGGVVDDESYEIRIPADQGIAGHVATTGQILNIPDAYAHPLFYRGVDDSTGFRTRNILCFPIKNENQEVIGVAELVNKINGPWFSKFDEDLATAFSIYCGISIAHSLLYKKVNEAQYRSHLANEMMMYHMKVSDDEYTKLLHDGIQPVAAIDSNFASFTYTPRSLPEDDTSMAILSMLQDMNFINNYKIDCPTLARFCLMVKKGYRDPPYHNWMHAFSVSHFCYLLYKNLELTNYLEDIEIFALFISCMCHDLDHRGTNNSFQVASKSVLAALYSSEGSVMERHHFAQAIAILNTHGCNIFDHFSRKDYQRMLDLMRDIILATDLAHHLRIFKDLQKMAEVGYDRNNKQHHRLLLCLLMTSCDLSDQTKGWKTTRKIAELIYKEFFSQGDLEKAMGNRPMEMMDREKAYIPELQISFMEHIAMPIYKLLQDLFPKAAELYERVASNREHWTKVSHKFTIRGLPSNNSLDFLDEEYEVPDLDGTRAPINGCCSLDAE

[33] = Metabolic stability in human lung S9 fraction assessed as compound remaining at 1 uM after 1 hr by LC-MS/MS analysis; assay type: ADME; conditions: read-out: Stability; in short: as §4
Cavia porcellus [34] = assay: Inhibition of ovalbumin-induced lung eosinophilia in Dunkin-Hartley guinea pig at 0.3 umol/kg administered intratracheally 2 hrs before ovalbumin challenge; assay type: functional; conditions: inhaled or nasal; in short: as §2
[35] = target: cGMP-specific 3',5'-cyclic phosphodiesterase PDE5 (Homo sapiens) (UniProt O76074); assay: Inhibition of human platelet PDE5 at 10 uM
[36] = target: T3, cGMP-dependent 3',5'-cyclic phosphodiesterase; assay: Inhibition of human platelet PDE2 at 10 uM
Phosphodiesterase 3 [37] = target: T2, Phosphodiesterase 3; assay: Inhibition of human platelet PDE3 at 10 uM

## CS(=O)(=O)Nc1ccc(C(=O)O[C@@H](Cc2c(Cl)c[n+]([O-])cc2Cl)c2ccc(OC(F)F)c(OCC3CC3)c2)cc1OCC1CC1
[1]
  Stability: Stable
[2]
  IC50: > 1000 nM
Cavia porcellus [3]
  inhibition in vivo at 3 µmol/kg: 100%
[4]
  half-life at 1 µM: 2.87 h
[5]
  half-life at 1 µM: 3.95 h
[6]
  half-life: > 4.67 h
U-937 [7]
  Ratio IC50: > 20000
[8]
  T1/2: > 20 h
[9]
  fraction unbound at 5 h, 5 µM: 0.008
[10]
  half-life: 3.15 h
[11]
  IC50: > 1000 nM
U-937 [12]
  Ratio IC50: > 20000
U-937 [13]
  Ratio IC50: > 20000
Cavia porcellus [14]
  inhibition in vivo at 0.1 µmol/kg: 66%
[15]
  T1/2: > 20 h
[16]
  logD: 4.48
Phosphodiesterase 4 [17]
  IC50: 0.06 nM
U-937 [18]
  Ratio IC50: > 20000
Cavia porcellus [19]
  inhibition: Dose-dependent effect
Cavia porcellus [19]; inhaled or nasal
  ED50: 0.016 µmol/kg
Cavia porcellus [20]
  inhibition: Active
[21]
  remaining at 1 h, 5 µM: 100%
Cavia porcellus [22]
  inhibition in vivo at 0.01 µmol/kg: 47%
U-937 [23]
  Ratio IC50: > 20000
Phosphodiesterase 3 [24]
  IC50: > 1000 nM
[25]
  remaining at 1 h, 5 µM: 100%
[26]
  permeability: impermeable
[27]
  fraction unbound at 5 h, 5 µM: 0.0002
Phosphodiesterase 4 [28]
  IC50: 0.04 nM
[29]
  remaining at 1 h, 1 µM: 88%
[30]
  Papp at 2 h, 10 µM: < 1 ×10⁻⁶ cm/s
Cavia porcellus [31]
  inhibition in vivo at 1 µmol/kg: 83%
[32]
  IC50: > 1000 nM
[33]
  remaining at 1 h, 1 µM: 100%

## C[C@@H]1C[C@H]2[C@@H]3C[C@H](F)C4=CC(=O)C=C[C@]4(C)[C@@]3(F)[C@@H](O)C[C@]2(C)[C@@]1(OC(=O)c1ccco1)C(=O)SCF [FLUTICASONE FUROATE]
Cavia porcellus [34]
  inhibition in vivo at 0.3 µmol/kg: 90%
[16]
  logD: 4.43

## O=C(OC(Cc1c(Cl)cncc1Cl)c1ccc(OC(F)F)c(OCC2CC2)c1)c1ccc(OC(F)F)c(OCC2CC2)c1 (racemic)
[35]
  inhibition: 58%
[36]
  inhibition: 0%
Phosphodiesterase 4 [28]
  IC50: 3.45 nM
Phosphodiesterase 3 [37]
  inhibition: 18%

## CS(=O)(=O)Nc1cc(C(=O)O[C@@H](Cc2c(Cl)c[n+]([O-])cc2Cl)c2ccc(OC(F)F)c(OCC3CC3)c2)ccc1OCc1ccccc1
Phosphodiesterase 4 [17]
  IC50: 0.53 nM
Phosphodiesterase 4 [28]
  IC50: 0.32 nM

## Cc1ccc(O)c(C(=O)N[C@H]2CC[C@@H](NC(=O)c3cc(F)cnc3Oc3ccc(F)c(F)c3)CC2)c1 [UK-500001]
[16]
  logD: 4.27

## COc1ccc(C(=O)O[C@@H](Cc2c(Cl)c[n+]([O-])cc2Cl)c2ccc(OC(F)F)c(OCC3CC3)c2)cc1
Phosphodiesterase 4 [17]
  IC50: 0.47 nM
Phosphodiesterase 4 [28]
  IC50: 0.14 nM

## COc1ccc(C(=O)O[C@@H](Cc2c(Cl)c[n+]([O-])cc2Cl)c2ccc(OC(F)F)c(OCC3CC3)c2)cc1S(=O)(=O)N(C)C
Phosphodiesterase 4 [17]
  IC50: 1.85 nM
Phosphodiesterase 4 [28]
  IC50: 0.03 nM

## Cc1cc(C(=O)O[C@@H](Cc2c(Cl)c[n+]([O-])cc2Cl)c2ccc(OC(F)F)c(OCC3CC3)c2)ccc1NS(C)(=O)=O
Phosphodiesterase 4 [17]
  IC50: 0.41 nM
Phosphodiesterase 4 [28]
  IC50: 0.05 nM
